The test system of data set [1] is Hepatitis B virus. The experiment in a line: Antiviral activity against HBV infected in human HepG2.2.15 cells assessed as inhibition of viral DNA replication. In kind it is functional, organism-based, HepG2 2.2.15. The essentials:
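HepG2.2.15 cells, which secrete virus-like particles. Reference anti-HBV agents were run as positive controls. IC50 is the mean of three experiments. A compound with no activity at its maximum nontoxic concentration was scored as not active.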

Data set [2] in a line: Cytotoxicity against human HepG2(2.2.15) cells. In kind it is cell-based. The essentials: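 Viability of HepG2.2.15 cells was read after 48 h of compound exposure. Cytotoxic IC50 is the mean of three experiments.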
Data set [3] in a line: Therapeutic index, ratio of IC50 for human HepG2(2.2.15) cells to IC50 for HBV. In kind it is cell-based. To be noted: read-out: Ratio IC50.
[4] abbreviates: Hepatitis B virus, HepG2 2.2.15, read-out: IC50.

Consider `COC(=O)C1=C(C)NC(c2ncc(F)cc2F)=N[C@H]1c1ccc(F)cc1Cl`, for which the IC50 in data set [1] (setting [4]) stood at 0.78 µM; in data set [2] it was 567 µM.

Turning to `O=C1CCCC2=C1C(c1ccccc1Cl)N=C(c1cccnc1)N2` (centres undefined), the IC50 entry in data set [1] (hepg2 2.2.15) is “Not Active”; in data set [2], 1120 µM.

Consider `CC1(C)CC(=O)C2=C(C1)NC(c1ccncc1)=NC2c1ccc(F)cc1Cl` (centres undefined), for which the IC50 in data set [1] (setting [4]) is 4.92 µM; in data set [2], 135 µM. Further, the selectivity ratio in data set [3] came to 27.3.

On to `O=C1CCCC2=C1C(c1ccc(F)cc1Cl)N=C(c1ccncc1)N2` (centres undefined), for which the IC50 in data set [1] (setting [4]) came out at 16.5 µM; in data set [2] it was 142 µM. Besides, in data set [3], the selectivity ratio was 8.6.

As to `O=C1CCCC2=C1C(c1ccc(F)cc1)N=C(c1ccccn1)N2` (centres undefined), the IC50 entry in data set [1] (hepg2 2.2.15) was “Not Active”; in data set [2], 516 µM.

As for `CC1(C)CC(=O)C2=C(C1)NC(c1ncc(F)cc1F)=NC2c1ccc(F)cc1Cl` (centres undefined), the half-inhibitory concentration (IC50) was determined as 1.05 µM in data set [1] (setting [4]) and 41.2 µM in data set [2]. For the same molecule, the selectivity ratio in data set [3] came out at 39.2.

As for `CC1(C)CC(=O)C2=C(C1)NC(c1cnccn1)=NC2c1ccccc1Cl` (centres undefined), the IC50 entry in data set [1] (hepg2 2.2.15) is “Not Active”; in data set [2], 623 µM.

On to `O=C1CCCC2=C1C(c1ccccc1)N=C(c1ccccn1)N2` (centres undefined), for which the half-inhibitory concentration (IC50) in data set [1] (setting [4]) turned out to be 6.6 µM; in data set [2] it was 571 µM. Further, in data set [3], the selectivity ratio amounted to 86.6.

`O=C1CCCC2=C1C(c1ccc(F)cc1Cl)N=C(c1cccnc1)N2` (centres undefined): the results for the concentration for half-maximal inhibition (IC50) in data set [1] (setting [4]) and in data set [2] were 25.1 µM and 82.8 µM, respectively.

In the case of `CC1(C)CC(=O)C2=C(C1)NC(c1cccnc1)=NC2c1ccccc1` (centres undefined), the IC50 in data set [1] (setting [4]) was found to be 22.4 µM; in data set [2] it was 173 µM. The selectivity ratio in data set [3] came out at 7.74.

As for `CC1(C)CC(=O)C2=C(C1)NC(c1cnccn1)=NC2c1ccc(F)cc1Cl` (centres undefined), the IC50 in data set [1] (setting [4]) is 14.2 µM; in data set [2], 773 µM. Also, the selectivity ratio in data set [3] stood at 54.5.

Turning to `O=C1CCCC2=C1C(c1ccccc1Cl)N=C(c1cnccn1)N2` (centres undefined), the IC50 entry in data set [1] (hepg2 2.2.15) is “Not Active”; in data set [2], 1470 µM.

Regarding `O=C1CCCC2=C1C(c1ccc(F)cc1Cl)N=C(c1cnccn1)N2` (centres undefined), the 50% inhibitory concentration (IC50) worked out at 2.3 µM in data set [1] (setting [4]) and 777 µM in data set [2]. In addition, the selectivity ratio in data set [3] is 338.

As for `O=C1CCCC2=C1C(c1ccccc1)N=C(c1cccnc1)N2` (centres undefined), the half-inhibitory concentration (IC50) entry in data set [1] (hepg2 2.2.15) was “Not Active”; in data set [2] it was 369 µM.

Consider `CC1(C)CC(=O)C2=C(C1)NC(c1c(F)cc(F)cc1F)=NC2c1ccc(F)cc1Cl` (centres undefined), for which the IC50 entry in data set [1] (hepg2 2.2.15) was “Not Active”; in data set [2], 5.6 µM.

As to `O=C1CCCC2=C1C(c1ccc(F)cc1Cl)N=C(c1ccccn1)N2` (centres undefined), the IC50 is 4.3 µM in data set [1] (setting [4]) and 620 µM in data set [2]. The selectivity ratio in data set [3] worked out at 144.

On to `O=C1CCCC2=C1C(c1ccccc1Cl)N=C(c1ccccn1)N2` (centres undefined), for which the half-maximal inhibitory concentration (IC50) entry was “Not Active” in data set [1] (hepg2 2.2.15) and 589 µM in data set [2].

Take `CC1(C)CC(=O)C2=C(C1)NC(c1ncccc1F)=NC2c1ccc(F)cc1Cl` (centres undefined): the IC50 entry in data set [1] (hepg2 2.2.15) was “Not Active”; in data set [2], 371 µM.

For `CC1(C)CC(=O)C2=C(C1)NC(c1nccs1)=NC2c1ccc(F)cc1Cl` (centres undefined), the figures for the IC50 in data set [1] (setting [4]) and in data set [2] were 3.12 µM and 57 µM, respectively. For the same molecule, the selectivity ratio in data set [3] was found to be 19.2.

For the molecule `O=C1CCCC2=C1C(c1ccc(F)cc1Cl)N=C(c1ccco1)N2` (centres undefined), the 50% inhibitory concentration (IC50) entry was “Not Active” in data set [1] (hepg2 2.2.15) and 717 µM in data set [2].

On to `O=C1CCCC2=C1C(c1ccc(F)cc1Cl)N=C(c1c(F)cc(F)cc1F)N2` (centres undefined), for which the IC50 result in data set [1] (hepg2 2.2.15) was “Not Active”; in data set [2] it was 123 µM.

Regarding `CC1(C)CC(=O)C2=C(C1)NC(c1cccnc1)=NC2c1ccc(F)cc1Cl` (centres undefined), the IC50 in data set [1] (setting [4]) was determined as 0.44 µM; in data set [2], 624 µM. Besides, the selectivity ratio in data set [3] is 1420.

As to `O=C1CCCC2=C1C(c1ccc(F)cc1)N=C(c1cccnc1)N2` (centres undefined), the IC50 entry in data set [1] (hepg2 2.2.15) is “Not Active”; in data set [2] it was 280 µM.

Consider `O=C1CCCC2=C1C(c1ccc(F)cc1Cl)N=C(c1nccs1)N2` (centres undefined), for which the concentration for half-maximal inhibition (IC50) in data set [1] (setting [4]) worked out at 8.75 µM; in data set [2], 47.7 µM. Further, the selectivity ratio in data set [3] came out at 5.73.

As to `CC1(C)CC(=O)C2=C(C1)NC(c1cccnc1)=NC2c1ccc(F)cc1` (centres undefined), the results for the IC50 in data set [1] (setting [4]) and in data set [2] were 25.3 µM and 145 µM, respectively. The selectivity ratio in data set [3] amounted to 5.73.

As for `CC1(C)CC(=O)C2=C(C1)NC(c1cccnc1)=NC2c1ccccc1Cl` (centres undefined), the IC50 came to 26.2 µM in data set [1] (setting [4]) and 67.3 µM in data set [2]. Besides, the selectivity ratio in data set [3] stood at 2.56.

With `O=C1CCCC2=C1C(c1ccc(F)cc1Cl)N=C(c1ncccc1F)N2` (centres undefined), the IC50 in data set [1] (setting [4]) stood at 1.1 µM; in data set [2] it was 1370 µM. The selectivity ratio in data set [3] turned out to be 1240.

For `Nc1ccn([C@@H]2CS[C@H](CO)O2)c(=O)n1` [LAMIVUDINE], the half-maximal inhibitory concentration (IC50) in data set [1] (setting [4]) turned out to be 0.22 µM.

The term IC50 denotes the concentration at which inhibition is half-maximal.

The record behind these values is ChEMBL document CHEMBL1153099, “2,4-Diaryl-4,6,7,8-tetrahydroquinazolin-5(1H)-one derivatives as anti-HBV agents targeting at capsid assembly” (Bioorg Med Chem Lett, 2010).
